Data from ChEMBL document CHEMBL1152611, “Indene-based frameworks targeting the 5-HT6 serotonin receptor: ring constraint in indenylsulfonamides using cyclic amines and structurally abbreviated counterparts” (Bioorg Med Chem, 2009).

Tests used:
[1] = target: T1, 5-hydroxytryptamine receptor 6 (Homo sapiens, UniProt P50406); experiment: Antagonist activity at 5HT6 receptor; assay type: functional
[2] = target: T1, 5-hydroxytryptamine receptor 6; experiment: Binding affinity to 5HT6 receptor
[3] = target: T1, 5-hydroxytryptamine receptor 6; experiment: Displacement of [3H]LSD from human 5HT6 receptor expressed in HEK293 cells at 100 nM; assay type: cell-based
[4] = target: T1, 5-hydroxytryptamine receptor 6; experiment: Agonist activity at 5HT6 receptor; assay type: functional
Outline: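 HEK-293F cells stably expressing human 5-HT6, kept overnight in serum-free medium, then 20,000 cells/well in Ham's F12 with 1 mM IBMX and pargyline. Compound (DMSO at most 2% final) added for 30 min at 37 °C without 5-HT. cAMP measured by HTRF (cryptate plus XL-665), 1 h at room temperature, 665/620 nm ratio read.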

[5] = target: T1, 5-hydroxytryptamine receptor 6; experiment: Displacement of [3H]LSD from human 5HT6 receptor expressed in HEK293 cells; assay type: cell-based
Outline: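 Commercial HEK-293 membranes with human 5-HT6 diluted 1:40 in 50 mM Tris-HCl, 10 mM MgCl2, 0.5 mM EDTA, pH 7.4. Incubated with 2.7 nM [3H]-LSD and 22.9 µg protein for 60 min at 37 °C, then filtered on PEI-treated glass fibre. Nonspecific binding defined with 100 µM serotonin. Triplicate points; IC50 from a regression line, converted to Ki by Cheng-Prusoff.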

[6] = target: T1, 5-hydroxytryptamine receptor 6; experiment: Antagonist activity at human 5HT6 receptor expressed in HEK293 cells assessed as inhibition of 5-HT-stimulated cAMP accumulation by HTRF assay relative to untreated control; assay type: functional, cell-based
Outline: (§1)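 HEK-293F cells stably expressing human 5-HT6, serum-starved overnight, 20,000 cells/well in Ham's F12 with 1 mM IBMX and 20 µM pargyline. Compound or DMSO vehicle (final DMSO ≤2%) added for 30 min at 37 °C, with 5-HT present in antagonist mode. HTRF cAMP detection with cryptate and XL-665, 1 h at room temperature, read at 665/620 nm.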

[7] = target: T1, 5-hydroxytryptamine receptor 6; experiment: Agonist activity at human 5HT6 receptor expressed in HEK293 cells assessed as stimulation of cAMP accumulation by HTRF assay relative to control; assay type: functional, cell-based; outline: as §1
[8] = target: T2, Adrenergic receptor alpha-1 (Rattus norvegicus, UniProt P15823+P23944+P43140); experiment: Inhibition of rat alpha1 adrenergic receptor
T2 sequence (P15823 whole entry): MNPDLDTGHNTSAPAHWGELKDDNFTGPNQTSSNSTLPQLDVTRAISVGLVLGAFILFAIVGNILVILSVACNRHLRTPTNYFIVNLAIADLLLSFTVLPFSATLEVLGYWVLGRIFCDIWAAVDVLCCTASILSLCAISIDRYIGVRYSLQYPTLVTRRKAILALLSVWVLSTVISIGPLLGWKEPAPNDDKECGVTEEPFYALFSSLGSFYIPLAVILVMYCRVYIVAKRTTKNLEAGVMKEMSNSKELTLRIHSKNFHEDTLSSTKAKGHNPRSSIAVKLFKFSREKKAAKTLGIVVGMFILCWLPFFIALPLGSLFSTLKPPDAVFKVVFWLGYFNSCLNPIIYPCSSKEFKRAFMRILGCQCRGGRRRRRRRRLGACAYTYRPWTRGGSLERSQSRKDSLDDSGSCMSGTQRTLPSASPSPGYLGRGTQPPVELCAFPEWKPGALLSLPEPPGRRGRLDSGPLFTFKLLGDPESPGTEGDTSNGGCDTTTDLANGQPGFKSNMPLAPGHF
T2 sequence (P23944 whole entry): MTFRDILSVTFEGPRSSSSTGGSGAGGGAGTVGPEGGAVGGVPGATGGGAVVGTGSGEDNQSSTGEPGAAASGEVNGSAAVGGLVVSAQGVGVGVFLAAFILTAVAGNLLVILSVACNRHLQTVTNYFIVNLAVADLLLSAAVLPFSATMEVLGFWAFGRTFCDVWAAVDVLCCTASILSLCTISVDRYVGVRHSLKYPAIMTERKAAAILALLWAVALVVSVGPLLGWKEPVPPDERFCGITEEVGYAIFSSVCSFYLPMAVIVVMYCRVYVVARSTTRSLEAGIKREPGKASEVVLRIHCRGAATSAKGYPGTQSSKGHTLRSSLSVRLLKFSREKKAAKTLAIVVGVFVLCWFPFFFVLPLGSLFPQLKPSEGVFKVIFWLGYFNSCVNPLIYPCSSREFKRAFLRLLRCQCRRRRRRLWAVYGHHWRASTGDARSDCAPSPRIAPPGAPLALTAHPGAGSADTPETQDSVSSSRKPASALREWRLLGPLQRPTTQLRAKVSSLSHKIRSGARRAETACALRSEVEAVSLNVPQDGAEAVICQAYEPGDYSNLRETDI
T2 sequence (P43140 whole entry): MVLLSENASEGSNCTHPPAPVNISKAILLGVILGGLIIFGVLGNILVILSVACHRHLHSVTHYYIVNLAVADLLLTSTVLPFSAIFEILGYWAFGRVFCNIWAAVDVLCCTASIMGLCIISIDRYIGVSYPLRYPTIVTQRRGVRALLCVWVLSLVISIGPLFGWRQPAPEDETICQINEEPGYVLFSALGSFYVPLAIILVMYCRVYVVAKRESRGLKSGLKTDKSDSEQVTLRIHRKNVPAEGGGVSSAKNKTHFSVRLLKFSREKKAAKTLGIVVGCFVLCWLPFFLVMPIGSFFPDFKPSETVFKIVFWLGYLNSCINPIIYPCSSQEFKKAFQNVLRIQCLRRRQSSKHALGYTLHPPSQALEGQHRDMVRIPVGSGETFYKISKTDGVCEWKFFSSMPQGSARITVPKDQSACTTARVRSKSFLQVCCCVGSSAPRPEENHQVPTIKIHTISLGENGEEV

[9] = target: T3, Alpha-2A adrenergic receptor (Homo sapiens, UniProt P08913); experiment: Inhibition of human alpha-2a adrenergic receptor
T3 sequence (P08913 whole entry): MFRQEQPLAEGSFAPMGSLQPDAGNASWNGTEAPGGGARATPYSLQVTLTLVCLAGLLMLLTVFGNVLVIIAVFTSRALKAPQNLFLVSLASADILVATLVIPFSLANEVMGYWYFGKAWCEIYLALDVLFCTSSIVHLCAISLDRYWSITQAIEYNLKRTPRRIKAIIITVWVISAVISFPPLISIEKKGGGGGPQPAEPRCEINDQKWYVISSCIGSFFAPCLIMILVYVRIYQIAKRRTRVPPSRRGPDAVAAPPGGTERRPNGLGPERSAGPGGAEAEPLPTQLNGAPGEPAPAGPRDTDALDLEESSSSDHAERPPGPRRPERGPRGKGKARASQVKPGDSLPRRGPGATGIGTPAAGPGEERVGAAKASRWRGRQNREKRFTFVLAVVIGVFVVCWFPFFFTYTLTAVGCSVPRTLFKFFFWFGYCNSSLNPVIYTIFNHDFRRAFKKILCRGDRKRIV

[10] = target: T4, 5-hydroxytryptamine receptor 1A (Homo sapiens, UniProt P08908); experiment: Inhibition of human 5HT1A receptor
T4 sequence (P08908 whole entry): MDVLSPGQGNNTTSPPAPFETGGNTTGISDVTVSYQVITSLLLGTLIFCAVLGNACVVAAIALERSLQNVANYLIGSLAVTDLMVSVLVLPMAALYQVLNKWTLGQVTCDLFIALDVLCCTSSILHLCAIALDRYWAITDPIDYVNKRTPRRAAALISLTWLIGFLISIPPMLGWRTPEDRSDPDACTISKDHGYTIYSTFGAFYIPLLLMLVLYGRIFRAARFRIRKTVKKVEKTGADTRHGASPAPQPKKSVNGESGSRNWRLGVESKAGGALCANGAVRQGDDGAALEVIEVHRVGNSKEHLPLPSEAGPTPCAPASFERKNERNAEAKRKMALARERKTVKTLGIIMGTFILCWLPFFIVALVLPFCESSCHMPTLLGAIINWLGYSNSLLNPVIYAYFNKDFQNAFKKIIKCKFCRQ

[11] = target: T5, 5-hydroxytryptamine receptor 2C (Homo sapiens, UniProt P28335); experiment: Inhibition of human 5HT2C receptor
T5 sequence (P28335 whole entry): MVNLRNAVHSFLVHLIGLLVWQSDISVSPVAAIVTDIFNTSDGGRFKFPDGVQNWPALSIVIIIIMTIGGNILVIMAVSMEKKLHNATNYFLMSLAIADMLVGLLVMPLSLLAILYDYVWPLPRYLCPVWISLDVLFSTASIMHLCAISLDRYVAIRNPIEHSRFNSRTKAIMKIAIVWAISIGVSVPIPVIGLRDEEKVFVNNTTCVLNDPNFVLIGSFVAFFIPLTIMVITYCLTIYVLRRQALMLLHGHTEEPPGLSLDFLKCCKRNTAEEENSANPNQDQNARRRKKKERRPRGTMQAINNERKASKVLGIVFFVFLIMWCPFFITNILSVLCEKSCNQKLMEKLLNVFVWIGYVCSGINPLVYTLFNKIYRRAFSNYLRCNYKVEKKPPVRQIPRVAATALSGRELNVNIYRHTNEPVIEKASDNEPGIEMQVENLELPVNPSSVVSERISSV

[12] = target: Sodium-dependent serotonin transporter (Homo sapiens, UniProt P31645); experiment: Inhibition of human SERT
Sequence of Sodium-dependent serotonin transporter (P31645 whole entry): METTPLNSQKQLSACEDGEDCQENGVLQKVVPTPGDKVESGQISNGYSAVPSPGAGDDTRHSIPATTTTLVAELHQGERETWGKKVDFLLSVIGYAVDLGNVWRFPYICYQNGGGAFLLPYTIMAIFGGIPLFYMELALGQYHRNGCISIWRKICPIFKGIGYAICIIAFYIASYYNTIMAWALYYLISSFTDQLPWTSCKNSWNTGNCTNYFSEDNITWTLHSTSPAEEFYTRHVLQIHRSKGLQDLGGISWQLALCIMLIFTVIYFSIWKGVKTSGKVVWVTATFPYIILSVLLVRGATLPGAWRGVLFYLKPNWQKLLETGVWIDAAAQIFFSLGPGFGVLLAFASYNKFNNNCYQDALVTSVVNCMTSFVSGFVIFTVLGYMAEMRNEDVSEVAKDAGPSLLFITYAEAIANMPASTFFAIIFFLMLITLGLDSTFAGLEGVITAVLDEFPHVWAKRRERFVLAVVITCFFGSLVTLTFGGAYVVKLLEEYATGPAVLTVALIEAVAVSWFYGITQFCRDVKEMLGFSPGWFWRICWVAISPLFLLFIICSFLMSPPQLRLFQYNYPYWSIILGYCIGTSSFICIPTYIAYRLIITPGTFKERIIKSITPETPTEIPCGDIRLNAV

[13] = target: T1, 5-hydroxytryptamine receptor 6; experiment: Antagonist activity at human 5HT6 receptor expressed in HEK293 cells assessed as inhibition of 5-HT-stimulated cAMP accumulation by HTRF assay; assay type: functional, cell-based; outline: as §1

T1 sequence (P50406 whole entry): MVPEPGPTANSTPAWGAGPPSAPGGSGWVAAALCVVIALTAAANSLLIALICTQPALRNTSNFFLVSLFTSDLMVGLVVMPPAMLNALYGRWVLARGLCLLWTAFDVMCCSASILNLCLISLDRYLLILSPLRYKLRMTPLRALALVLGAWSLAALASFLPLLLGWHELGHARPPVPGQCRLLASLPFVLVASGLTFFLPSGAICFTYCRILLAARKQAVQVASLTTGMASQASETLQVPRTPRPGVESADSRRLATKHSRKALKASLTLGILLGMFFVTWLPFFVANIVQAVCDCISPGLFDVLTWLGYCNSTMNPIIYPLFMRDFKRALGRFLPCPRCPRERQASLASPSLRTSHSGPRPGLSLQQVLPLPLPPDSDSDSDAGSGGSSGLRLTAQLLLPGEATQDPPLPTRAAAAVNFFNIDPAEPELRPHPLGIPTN

SMILES | IC50 [1] [nM] | Ki [2] [nM] | inhibition [3] [%] | Ki [5] [nM] | Imax [6] [%] | IC50 [9] [nM] | IC50 [10] [nM] | also measured
Cc1cn(S(=O)(=O)c2ccc(N)cc2)c2ccccc12 | 320 |  |  |  |  |  |  | 
CN(C)Cc1cn(S(=O)(=O)c2ccccc2)c2ccccc12 | 880 | 3 |  |  |  |  |  | 
Cc1c(S(=O)(=O)Nc2ccc3c(c2)C([C@H]2CCN(C)C2)=CC3)sc2ccc(Cl)cc12 |  |  | 57 |  |  |  |  | 
CC1=C(C2CCCN(C)C2)c2cc(NS(=O)(=O)c3sc4ccc(Cl)cc4c3C)ccc2C1 (stereo unspecified) |  |  | 22 |  |  |  |  | 
O=S(=O)(Nc1ccc2[nH]cc(C[C@H]3CCCN3)c2c1)c1ccc(C(F)(F)F)cc1 |  | 0.4 |  |  |  |  |  | EC50 [4]: 4.5 nM
COc1cc2c(cc1NS(=O)(=O)c1c(Cl)nc3sccn13)C(C)=C(C)C2 |  |  | 84 | 64 | 10 | > 1000 | > 10000 | Emax [7]: 49%; IC50 [8]: > 10000 nM; IC50 [11]: > 1000 nM; IC50 [12]: > 10000 nM
O=S(=O)(Nc1ccc2[nH]cc(C[C@@H]3CCCN3)c2c1)c1ccc(C(F)(F)F)cc1 | 21.6 | 10 |  |  |  |  |  | 
CC1=C(C2CCCN(C)C2)c2cc(NS(=O)(=O)c3c(Cl)nc4sccn34)ccc2C1 (stereo unspecified) |  |  | 86 | 18 | 28 | 1210 | > 10000 | 
CC1=CC(C)(C)c2ccc(NS(=O)(=O)c3c(Cl)nc4sccn34)cc21 |  |  | 75 | 80 | 92 | > 10000 | > 10000 | IC50 [13]: 2400 nM; IC50 [11]: > 10000 nM; IC50 [12]: > 10000 nM
